Reference: ChEMBL document CHEMBL1136992, “Further studies at neuropeptide s position 5: discovery of novel neuropeptide S receptor antagonists” (J Med Chem, 2009)
Active and inactive are the calls of the source. The rule behind the calls is not given here. Square brackets hold non-standard residues; d marks the D form. Peptide text beside a SMILES is read from it. * marks the point of attachment. d(tBuAla) = CC(C)(C)C[C@@H](N)C(=O)O; d(aThr) = C[C@@H](O)[C@@H](N)C(=O)O; dCha = N[C@H](CC1CCCCC1)C(=O)O; dChg = N[C@@H](C(=O)O)C1CCCCC1; dPen = CC(C)(S)[C@@H](N)C(=O)O; dPhg = N[C@@H](C(=O)O)c1ccccc1; dNva = CCC[C@@H](N)C(=O)O; tBu = CC(C)(C)*

Tests used:
[1] = biological target: T1, Neuropeptide S receptor (Homo sapiens) (UniProt Q6W5P4); details: HEK293
T1 sequence (whole entry): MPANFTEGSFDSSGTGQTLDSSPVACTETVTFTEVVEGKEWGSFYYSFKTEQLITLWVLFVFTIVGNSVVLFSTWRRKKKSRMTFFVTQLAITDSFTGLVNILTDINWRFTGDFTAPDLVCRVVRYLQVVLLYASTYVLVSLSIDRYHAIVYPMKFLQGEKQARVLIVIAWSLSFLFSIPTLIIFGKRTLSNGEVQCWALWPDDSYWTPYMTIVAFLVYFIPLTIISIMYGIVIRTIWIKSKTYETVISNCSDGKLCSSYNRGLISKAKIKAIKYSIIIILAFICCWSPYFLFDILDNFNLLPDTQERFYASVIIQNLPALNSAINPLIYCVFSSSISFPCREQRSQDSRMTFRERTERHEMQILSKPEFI

[2] = biological target: T2, Neuropeptide S receptor (Mus musculus) (UniProt Q8BZP8); assay: Agonist activity at mouse NPSR expressed in HEK293 cells up to 10 uM by calcium mobilization assay; format: functional, cell-based
T2 sequence (whole entry): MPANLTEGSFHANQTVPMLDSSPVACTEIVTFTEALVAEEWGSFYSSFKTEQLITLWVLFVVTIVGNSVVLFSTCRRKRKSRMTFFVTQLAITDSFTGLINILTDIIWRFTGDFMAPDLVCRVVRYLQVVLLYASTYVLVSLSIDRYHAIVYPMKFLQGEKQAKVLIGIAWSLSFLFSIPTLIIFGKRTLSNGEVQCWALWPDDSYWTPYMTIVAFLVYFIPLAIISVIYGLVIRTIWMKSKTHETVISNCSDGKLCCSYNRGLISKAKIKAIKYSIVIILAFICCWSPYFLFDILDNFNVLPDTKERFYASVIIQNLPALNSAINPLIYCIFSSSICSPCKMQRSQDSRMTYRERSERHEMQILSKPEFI
Summary of the method: (§1)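 HEK293 cells stably expressing mouse NPSR; intracellular calcium mobilization measured after peptide addition, concentration-response curves giving pEC50 and Emax as % over basal. Mean of at least four separate experiments performed in duplicate.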

Neuropeptide S receptor = biological target: T3, Neuropeptide S receptor (Mus musculus, UniProt Q8BZP8); assay: Agonist activity at mouse NPSR expressed in HEK293 cells by calcium mobilization assay; format: functional, cell-based
T3 sequence (Q8BZP8 whole entry): T2 sequence (whole entry)
Summary of the method: as §1

[3] = biological target: T2, Neuropeptide S receptor (Mus musculus); assay: Antagonist activity at mouse NPSR expressed in HEK293 cells assessed as inhibition of NPS-induced response; format: functional, cell-based
Summary of the method: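 HEK293 cells stably expressing mouse NPSR, calcium mobilization. Inhibition response curves to test peptides against 30 nM NPS, run at 37 °C with three up-and-down mixing cycles right after antagonist injection to aid diffusion. Mean of at least four separate experiments performed in duplicate.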

| Emax [2] | EC50 (Neuropeptide S receptor) [nM] | Compound | further results |
| --- | --- | --- | --- |
| inactive |  | CSCC[C@H](NC(=O)CNC(=O)[C@@H](NC(=O)CNC(=O)[C@@H](NC(=O)[C@H](NC(=O)[C@H](CC(N)=O)NC(=O)[C@H](CCCNC(=N)N)NC(=O)[C@H](Cc1ccccc1)NC(=O)[C@@H](N)CO)[C@@H](C)O)C(C)C)[C@@H](C)O)C(=O)N[C@@H](CCCCN)C(=O)N[C@@H](CCCCN)C(=O)N[C@H](C(=O)N[C@@H](CO)C(=O)N[C@@H](Cc1ccccc1)C(=O)N[C@@H](CCC(N)=O)C(=O)N[C@@H](CCCNC(=N)N)C(=O)N[C@@H](C)C(=O)N[C@@H](CCCCN)C(=O)O)[C@@H](C)O (H-SFRN[d(aThr)]VGTGMKKTSFQRAK-OH) |  |
| inactive |  | CSCC[C@H](NC(=O)CNC(=O)[C@@H](NC(=O)CNC(=O)[C@@H](NC(=O)[C@H](NC(=O)[C@H](CC(N)=O)NC(=O)[C@H](CCCNC(=N)N)NC(=O)[C@H](Cc1ccccc1)NC(=O)[C@@H](N)CO)C1CCCCC1)C(C)C)[C@@H](C)O)C(=O)N[C@@H](CCCCN)C(=O)N[C@@H](CCCCN)C(=O)N[C@H](C(=O)N[C@@H](CO)C(=O)N[C@@H](Cc1ccccc1)C(=O)N[C@@H](CCC(N)=O)C(=O)N[C@@H](CCCNC(=N)N)C(=O)N[C@@H](C)C(=O)N[C@@H](CCCCN)C(=O)O)[C@@H](C)O (H-SFRN[dChg]VGTGMKKTSFQRAK-OH) |  |
| inactive |  | CC[C@@H](C)[C@@H](NC(=O)[C@H](CC(N)=O)NC(=O)[C@H](CCCNC(=N)N)NC(=O)[C@H](Cc1ccccc1)NC(=O)[C@@H](N)CO)C(=O)N[C@H](C(=O)NCC(=O)N[C@H](C(=O)NCC(=O)N[C@@H](CCSC)C(=O)N[C@@H](CCCCN)C(=O)N[C@@H](CCCCN)C(=O)N[C@H](C(=O)N[C@@H](CO)C(=O)N[C@@H](Cc1ccccc1)C(=O)N[C@@H](CCC(N)=O)C(=O)N[C@@H](CCCNC(=N)N)C(=O)N[C@@H](C)C(=O)N[C@@H](CCCCN)C(=O)O)[C@@H](C)O)[C@@H](C)O)C(C)C (H-SFRN[dI]VGTGMKKTSFQRAK-OH) |  |
|  | 2690 | CCC[C@@H](NC(=O)[C@H](CC(N)=O)NC(=O)[C@H](CCCN=C(N)N)NC(=O)[C@H](Cc1ccccc1)NC(=O)[C@@H](N)CO)C(=O)N[C@H](C(=O)NCC(=O)N[C@H](C(=O)NCC(=O)N[C@@H](CCSC)C(=O)N[C@@H](CCCCN)C(=O)N[C@@H](CCCCN)C(=O)N[C@H](C(=O)N[C@@H](CO)C(=O)N[C@@H](Cc1ccccc1)C(=O)N[C@@H](CCC(N)=O)C(=O)N[C@@H](CCCN=C(N)N)C(=O)N[C@@H](C)C(=O)N[C@@H](CCCCN)C(=O)O)[C@@H](C)O)[C@@H](C)O)C(C)C (H-SFRN[dNva]VGTGMKKTSFQRAK-OH) |  |
|  | 661 | CSCC[C@H](NC(=O)CNC(=O)[C@@H](NC(=O)CNC(=O)[C@@H](NC(=O)[C@H](NC(=O)[C@H](CC(N)=O)NC(=O)[C@H](CCCN=C(N)N)NC(=O)[C@H](Cc1ccccc1)NC(=O)[C@@H](N)CO)c1ccccc1)C(C)C)[C@@H](C)O)C(=O)N[C@@H](CCCCN)C(=O)N[C@@H](CCCCN)C(=O)N[C@H](C(=O)N[C@@H](CO)C(=O)N[C@@H](Cc1ccccc1)C(=O)N[C@@H](CCC(N)=O)C(=O)N[C@@H](CCCN=C(N)N)C(=O)N[C@@H](C)C(=O)N[C@@H](CCCCN)C(=O)O)[C@@H](C)O (H-SFRN[dPhg]VGTGMKKTSFQRAK-OH) |  |
| inactive |  | CSCC[C@H](NC(=O)CNC(=O)[C@@H](NC(=O)CNC(=O)[C@@H](NC(=O)[C@H](NC(=O)[C@H](CC(N)=O)NC(=O)[C@H](CCCNC(=N)N)NC(=O)[C@H](Cc1ccccc1)NC(=O)[C@@H](N)CO)C(C)C)C(C)C)[C@@H](C)O)C(=O)N[C@@H](CCCCN)C(=O)N[C@@H](CCCCN)C(=O)N[C@H](C(=O)N[C@@H](CO)C(=O)N[C@@H](Cc1ccccc1)C(=O)N[C@@H](CCC(N)=O)C(=O)N[C@@H](CCCNC(=N)N)C(=O)N[C@@H](C)C(=O)N[C@@H](CCCCN)C(=O)N[C@@H](CO)C(=O)O)[C@@H](C)O (H-SFRN[dV]VGTGMKKTSFQRAKS-OH) | pKb [3]: 6.54 |
| inactive |  | CC[C@H](C)C(NC(=O)[C@H](CC(N)=O)NC(=O)[C@H](CCCNC(=N)N)NC(=O)[C@H](Cc1ccccc1)NC(=O)[C@@H](N)CO)C(=O)N[C@H](C(=O)NCC(=O)N[C@H](C(=O)NCC(=O)N[C@@H](CCSC)C(=O)N[C@@H](CCCCN)C(=O)N[C@@H](CCCCN)C(=O)N[C@H](C(=O)N[C@@H](CO)C(=O)N[C@@H](Cc1ccccc1)C(=O)N[C@@H](CCC(N)=O)C(=O)N[C@@H](CCCNC(=N)N)C(=O)N[C@@H](C)C(=O)N[C@@H](CCCCN)C(=O)O)[C@@H](C)O)[C@@H](C)O)C(C)C (single isomer, unassigned) |  |

Continued, compound first:

| Compound | Emax [2] | EC50 (Neuropeptide S receptor) [nM] | further results |
| --- | --- | --- | --- |
| O=C(NCc1ccc(F)cc1)N1CCN2C(=O)OC(c3ccccc3)(c3ccccc3)C2C1 (stereo not given) |  |  | pKb [1]: 7.5 |
| CSCC[C@H](NC(=O)CNC(=O)[C@@H](NC(=O)CNC(=O)[C@@H](NC(=O)[C@@H](CC(C)(C)C)NC(=O)[C@H](CC(N)=O)NC(=O)[C@H](CCCN=C(N)N)NC(=O)[C@H](Cc1ccccc1)NC(=O)[C@@H](N)CO)C(C)C)[C@@H](C)O)C(=O)N[C@@H](CCCCN)C(=O)N[C@@H](CCCCN)C(=O)N[C@H](C(=O)N[C@@H](CO)C(=O)N[C@@H](Cc1ccccc1)C(=O)N[C@@H](CCC(N)=O)C(=O)N[C@@H](CCCN=C(N)N)C(=O)N[C@@H](C)C(=O)N[C@@H](CCCCN)C(=O)O)[C@@H](C)O (H-SFRN[d(tBuAla)]VGTGMKKTSFQRAK-OH) |  | 1660 |  |
| CSCC[C@H](NC(=O)CNC(=O)[C@@H](NC(=O)CNC(=O)[C@@H](NC(=O)[C@@H](CSC(C)(C)C)NC(=O)[C@H](CC(N)=O)NC(=O)[C@H](CCCNC(=N)N)NC(=O)[C@H](Cc1ccccc1)NC(=O)[C@@H](N)CO)C(C)C)[C@@H](C)O)C(=O)N[C@@H](CCCCN)C(=O)N[C@@H](CCCCN)C(=O)N[C@H](C(=O)N[C@@H](CO)C(=O)N[C@@H](Cc1ccccc1)C(=O)N[C@@H](CCC(N)=O)C(=O)N[C@@H](CCCNC(=N)N)C(=O)N[C@@H](C)C(=O)N[C@@H](CCCCN)C(=O)N[C@@H](CO)C(=O)O)[C@@H](C)O (H-SFRN[dC](tBu)VGTGMKKTSFQRAKS-OH) |  |  | pKb [3]: 6.5 |
| CSCC[C@H](NC(=O)CNC(=O)[C@@H](NC(=O)CNC(=O)[C@@H](NC(=O)[C@@H](CC1CCCCC1)NC(=O)[C@H](CC(N)=O)NC(=O)[C@H](CCCNC(=N)N)NC(=O)[C@H](Cc1ccccc1)NC(=O)[C@@H](N)CO)C(C)C)[C@@H](C)O)C(=O)N[C@@H](CCCCN)C(=O)N[C@@H](CCCCN)C(=O)N[C@H](C(=O)N[C@@H](CO)C(=O)N[C@@H](Cc1ccccc1)C(=O)N[C@@H](CCC(N)=O)C(=O)N[C@@H](CCCNC(=N)N)C(=O)N[C@@H](C)C(=O)N[C@@H](CCCCN)C(=O)O)[C@@H](C)O (H-SFRN[dCha]VGTGMKKTSFQRAK-OH) | inactive |  |  |
| CSCC[C@H](NC(=O)CNC(=O)[C@@H](NC(=O)CNC(=O)[C@@H](NC(=O)[C@H](NC(=O)[C@H](CC(N)=O)NC(=O)[C@H](CCCNC(=N)N)NC(=O)[C@H](Cc1ccccc1)NC(=O)[C@@H](N)CO)C(C)(C)S)C(C)C)[C@@H](C)O)C(=O)N[C@@H](CCCCN)C(=O)N[C@@H](CCCCN)C(=O)N[C@H](C(=O)N[C@@H](CO)C(=O)N[C@@H](Cc1ccccc1)C(=O)N[C@@H](CCC(N)=O)C(=O)N[C@@H](CCCNC(=N)N)C(=O)N[C@@H](C)C(=O)N[C@@H](CCCCN)C(=O)O)[C@@H](C)O (H-SFRN[dPen]VGTGMKKTSFQRAK-OH) | inactive |  |  |
| CSCC[C@H](NC(=O)CNC(=O)[C@@H](NC(=O)CNC(=O)[C@@H](NC(=O)[C@H](NC(=O)[C@H](CC(N)=O)NC(=O)[C@H](CCCNC(=N)N)NC(=O)[C@H](Cc1ccccc1)NC(=O)[C@@H](N)CO)[C@H](C)O)C(C)C)[C@@H](C)O)C(=O)N[C@@H](CCCCN)C(=O)N[C@@H](CCCCN)C(=O)N[C@H](C(=O)N[C@@H](CO)C(=O)N[C@@H](Cc1ccccc1)C(=O)N[C@@H](CCC(N)=O)C(=O)N[C@@H](CCCNC(=N)N)C(=O)N[C@@H](C)C(=O)N[C@@H](CCCCN)C(=O)O)[C@@H](C)O (H-SFRN[dT]VGTGMKKTSFQRAK-OH) |  | 794 |  |
| H-SFRNGVGTGMKKTSFQRAKS-OH [NEUROPEPTIDE S] |  | 4.79 |  |
